In ChEMBL document CHEMBL1132971, “New azolidinediones as inhibitors of protein tyrosine phosphatase 1B with antihyperglycemic properties” (J Med Chem, 2000):
Values belong to the compound of their own block, whether it stands above or below them. Calls of active or inactive are those of the source. No cut-off for these calls is given here.

How the values were obtained:
[1] = target: T1, Tyrosine-protein phosphatase non-receptor type 1 (Rattus norvegicus, UniProt P20417); test: Inhibition of PTPase activity using recombinant r-PTP1B as the enzyme and IR-triphosphopeptide as substrate
T1 sequence (P20417 whole entry): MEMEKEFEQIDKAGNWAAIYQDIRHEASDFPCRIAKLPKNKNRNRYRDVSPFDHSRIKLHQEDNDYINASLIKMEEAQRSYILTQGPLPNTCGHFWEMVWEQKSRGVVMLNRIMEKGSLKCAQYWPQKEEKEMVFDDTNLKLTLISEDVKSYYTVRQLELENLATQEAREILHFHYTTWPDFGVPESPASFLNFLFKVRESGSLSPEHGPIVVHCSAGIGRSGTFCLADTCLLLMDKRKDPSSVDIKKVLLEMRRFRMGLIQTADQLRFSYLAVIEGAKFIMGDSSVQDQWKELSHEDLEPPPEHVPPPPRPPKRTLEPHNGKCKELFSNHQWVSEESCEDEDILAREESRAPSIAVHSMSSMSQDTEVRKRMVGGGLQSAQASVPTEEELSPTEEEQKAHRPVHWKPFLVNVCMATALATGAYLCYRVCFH
Procedure, shortened: (§1)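 Rat recombinant PTP1B in 33 mM TRIS-HCl, 2 mM EDTA, 50 mM β-mercaptoethanol, pH 7.4 (about 1000-2000 nmol/min/mg). Preincubated 10 min at 37 °C with or without compound in HEPES buffer pH 7.4. Released phosphate read by malachite green-ammonium molybdate at 650 nm against a phosphate standard. Quadruplicates. IC50 by four-parameter logistic fit.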

[2] = target: T2, Tyrosine-protein phosphatase non-receptor type 1 (Rattus norvegicus) (UniProt P20417); test: Inhibition of PTPase (PTP1B) activity in rat hepatic membrane at 50 uM concentration, using pNPP as the substrate; format: cell membranes; details: Liver
T2 sequence (whole entry): T1 sequence (P20417 whole entry)
Procedure, shortened: (§2)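 Liver membranes from male Sprague-Dawley rats (100-150 g), about 30 µg protein per well. Preincubated 10 min at 37 °C with compound in 1.25% DMSO in 50 mM HEPES pH 7.4. Then 6.33 mM pNPP for 30 min at 37 °C, stopped with NaOH. p-Nitrophenol read at 410 nm. Run in triplicate. Reported as percent of untreated control.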

[3] = target: T1, Tyrosine-protein phosphatase non-receptor type 1; test: Inhibition of PTPase activity using recombinant Protein-tyrosine phosphatase 1B as the enzyme and IR-triphosphopeptide as substrate
[4] = target: T2, Tyrosine-protein phosphatase non-receptor type 1 (Rattus norvegicus); test: Inhibition of Protein-tyrosine phosphatase 1B activity in rat hepatic membrane at a concentration of 50 uM using pNPP as the substrate; format: cell membranes; details: Liver; procedure, shortened: as §2
[5] = test system: Mus musculus; test: Evaluated for their ability to decrease plasma insulin levels in mouse at a dose 100 mg/kg/day. **p indicates <0.01; format: functional
Procedure, shortened: (§3)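 Mice dosed orally once daily for 4 days; plasma glucose and insulin measured and expressed as percent change versus a vehicle-treated group (mean ± SE, 4-6 mice/group). NS is generally less than -15% change. Significance is versus vehicle-treated mice.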

[6] = test system: Mus musculus; test: Evaluated in vivo for their ability to decrease plasma glucose levels in diabetic C57BL/KsJ ob/ob mouse at a dose 100 mg/kg/day.; format: functional; procedure, shortened: as §3
[7] = target: T2, Tyrosine-protein phosphatase non-receptor type 1 (Rattus norvegicus); test: Inhibition of PTPase activity using recombinant r-PTP1B as the enzyme and IR-triphosphopeptide as substrate at 50 uM; procedure, shortened: as §1
[8] = test system: Mus musculus; test: Evaluated in vivo for their ability to decrease plasma glucose levels in diabetic C57BL/KsJ db/db mouse at a dose 100 mg/kg/day; NS is not significant; format: functional, organism-based
Procedure, shortened: (§4)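 Diabetic db/db or ob/ob mice dosed orally once daily for 4 days. Plasma glucose and insulin reported as percent change from a vehicle-treated group. 4-6 mice per group. Significance set at p < 0.05 or p < 0.01 versus vehicle; NS means generally less than -15% change.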

[9] = test system: Mus musculus; test: Evaluated in vivo for their ability to decrease plasma glucose levels in diabetic C57BL/KsJ ob/ob mouse at a dose 70 mg/kg/day; NS is not significant; format: functional, organism-based; procedure, shortened: as §4
[10] = test system: Mus musculus; test: Evaluated for their ability to decrease plasma insulin levels in mouse at a dose 70 mg/kg/day; NS is not significant; format: functional, organism-based; procedure, shortened: as §4
[11] = target: T2, Tyrosine-protein phosphatase non-receptor type 1 (Rattus norvegicus); test: Inhibition of PTPase activity using recombinant Protein-tyrosine phosphatase 1B as the enzyme and IR-triphosphopeptide as substrate at 50 uM
Procedure, shortened: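 Recombinant rat PTP1B (human 321-aa form assayed the same way), activity about 1000-2000 nmol/min/mg, preincubated with compound for 10 min at 37 °C in HEPES pH 7.4. The reaction is started with 50 µM triphosphorylated insulin receptor 1142-1153 dodecapeptide and run 30 min at 37 °C. Released phosphate read by malachite green-molybdate at 650 nm, in quadruplicate. Result is percent inhibition versus control.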

[12] = test system: Mus musculus; test: Evaluated in vivo for their ability to decrease plasma glucose levels in diabetic C57BL/KsJ db/db mouse at a dose 100 mg/kg/day.([…]); format: functional; procedure, shortened: as §4
[13] = target: T2, Tyrosine-protein phosphatase non-receptor type 1 (Rattus norvegicus); test: IC50 for PTPase activity, recombinant r-PTP1B as the enzyme .
[14] = test system: Mus musculus; test: Evaluated for their ability to decrease plasma insulin levels in mouse at a dose 100 mg/kg/day.([…]); format: functional; procedure, shortened: as §4
[15] = test system: Mus musculus; test: Evaluated for their ability to decrease plasma insulin levels in mouse at a dose 100 mg/kg/day; NS=not significant; format: functional, organism-based; procedure, shortened: as §4
[16] = test system: Mus musculus; test: Evaluated for their ability to decrease plasma insulin levels in mouse at a dose 100 mg/kg/day.; format: functional; procedure, shortened: as §3
[17] = test system: Mus musculus; test: Evaluated for their ability to decrease plasma insulin levels in mouse at a dose 100 mg/kg/day; **p indicates <0.01; format: functional; procedure, shortened: as §3
[18] = test system: Mus musculus; test: Evaluated in vivo for their ability to decrease plasma glucose levels in diabetic C57BL/KsJ ob/ob mouse at a dose 100 mg/kg/day; **p indicates <0.01; format: functional; procedure, shortened: as §3
[19] = test system: Mus musculus; test: Evaluated in vivo for their ability to decrease plasma glucose levels in diabetic C57BL/KsJ db/db mouse at a dose 100 mg/kg/day. *p indicates <0.05; format: functional; procedure, shortened: as §3
[20] = target: T3, Tyrosine-protein phosphatase non-receptor type 1 (Homo sapiens) (UniProt P18031); test: % inhibition of PTPase activity, recombinant human Protein-tyrosine phosphatase 1B as the enzyme at a concentration 50 uM
T3 sequence (whole entry): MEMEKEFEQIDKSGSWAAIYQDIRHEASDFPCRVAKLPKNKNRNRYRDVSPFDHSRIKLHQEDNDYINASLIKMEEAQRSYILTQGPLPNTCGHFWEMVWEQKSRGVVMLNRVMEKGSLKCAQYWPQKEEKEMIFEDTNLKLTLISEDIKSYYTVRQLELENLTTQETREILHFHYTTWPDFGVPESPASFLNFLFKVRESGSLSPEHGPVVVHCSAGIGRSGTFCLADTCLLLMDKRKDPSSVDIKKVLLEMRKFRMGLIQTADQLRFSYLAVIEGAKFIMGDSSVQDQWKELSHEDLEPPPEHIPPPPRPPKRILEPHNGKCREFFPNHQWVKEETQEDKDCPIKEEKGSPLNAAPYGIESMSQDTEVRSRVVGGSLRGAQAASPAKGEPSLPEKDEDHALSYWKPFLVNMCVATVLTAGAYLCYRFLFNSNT
Procedure, shortened: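 Human recombinant PTP1B (321 aa form) dephosphorylating IR-triphosphopeptide (pY1146/1150/1151), 50 µM final. Run as for the rat enzyme: 10 min preincubation with compound at 37 °C, pH 7.4, then 30 min reaction at 37 °C. Phosphate read by malachite green-ammonium molybdate at 650 nm. Quadruplicates. IC50 by four-parameter logistic regression.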

IC50 [1]: 0.8 µM
inhibition [2]: 57%
IC50 [3]: 1.8 µM
inhibition [4]: 61%
Compound: CCCC/C(=C\Cn1oc(=O)[nH]c1=O)c1cccc(OCc2cc(Cl)cc(Cl)c2)c1

inhibition [2]: 51%
IC50 [13]: 1.8 µM
Compound: Cc1oc(-c2ccc(C(F)(F)F)cc2)nc1COc1cccc(/C(I)=C/Cn2oc(=O)[nH]c2=O)c1
Decrease [12]: 38%
Decrease [14]: 64%

IC50 [13]: 0.4 µM
Compound: CCCCCCCC/C(=C\Cn1oc(=O)[nH]c1=O)c1cccc(OCc2nc(-c3ccc(C(F)(F)F)cc3)oc2C)c1
Decrease [12]: 43%
Decrease [15]: inactive

The next lines start with the compound.

Compound: Cc1oc(-c2ccc(C(F)(F)F)cc2)nc1COc1cccc(/C(=C/Cn2oc(=O)[nH]c2=O)Cc2ccccc2)c1
Decrease [5]: 46%
Decrease [6]: 23%
inhibition [7]: 0.8%

Compound: C/C(=C\C=C\Cn1oc(=O)[nH]c1=O)c1cccc(OCc2nc(-c3ccccc3)oc2C)c1
Decrease [8]: inactive
Decrease [9]: inactive
Decrease [10]: inactive
inhibition [4]: 57%
inhibition [11]: 1.4%

Compound: C/C(=C\Cn1oc(=O)[nH]c1=O)c1cccc(OCc2nc(-c3ccc(C(F)(F)F)cc3)oc2-c2ccccc2)c1
Decrease [16]: 30%
IC50 [1]: 0.3 µM
Decrease [6]: 25%

Compound: CCC/C(=C\Cn1oc(=O)[nH]c1=O)c1cccc(OCc2nc(-c3ccc(C(F)(F)F)cc3)oc2C)c1
Decrease [17]: 82%
Decrease [18]: 58%
inhibition [4]: 58%
Decrease [19]: 59%
inhibition [20]: 1.9%
inhibition [11]: 2%
